Publication PMC6598221 (Saudi Pharmaceutical Journal : SPJ, 2019)

Target: trypsin from porcine pancreas (Sus scrofa, UniProt P00761)
Assay: trypsin inhibition assay
Type: biochemical
Method in brief: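 Porcine pancreatic trypsin. Test compound stock diluted twofold in 50 mM Tris buffer (20 mM CaCl2, pH 8.2). Trypsin and BAPNA added at final 40 and 160 µg/mL, incubated at 37 °C for 12 min, stopped with 30% acetic acid, A410 read. IC50 derived from % inhibition. Caffeic and tannic acids were reference inhibitors. Means ± standard errors; one-way ANOVA with Tukey's test, p < 0.05.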

Chain of trypsin from porcine pancreas (P00761 9-231): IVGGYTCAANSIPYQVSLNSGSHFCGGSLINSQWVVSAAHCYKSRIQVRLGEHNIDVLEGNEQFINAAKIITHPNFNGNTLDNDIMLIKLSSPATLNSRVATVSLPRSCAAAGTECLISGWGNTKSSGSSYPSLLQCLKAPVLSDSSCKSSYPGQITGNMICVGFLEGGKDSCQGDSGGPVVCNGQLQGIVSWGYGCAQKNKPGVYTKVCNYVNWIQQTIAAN

IC50	IC50 trypsin inhibition	Molecule
40.6 mM		O=C(O)/C=C/c1ccc(O)c(O)c1 [caffeic acid]
	75.66 µg/mL	tannic acid
